According to ChEMBL document CHEMBL1126878, “4,5-Dihydro-1-phenyl-1H-2,4-benzodiazepines: novel antiarrhythmic agents” (J Med Chem, 1993):

Key:
[1] = biological target: Sodium channel protein type 5 subunit alpha (cardiac sodium channel) (Rattus norvegicus, UniProt P15389); assay: in vitro; conditions: sodium channel from cardiac myocytes, probe [3H]batrachotoxin ([3H]BTX)
Cavia porcellus [2] = assay: In vivo index of cardiac contractility using paced guinea pig model; format: functional
How it was run: (§1)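 Guinea pig paced in vivo model. Hemodynamics recorded in normal sinus rhythm; ERP measured during brief pacing at baseline and 10 min after dosing. Bolus of 1 mL/kg via left ventricular catheter for doses <10 mg/kg; higher doses infused over 1 min. Cumulative dosing every 15 min up to the maximally tolerated dose (dP/dt reduced >50%). ED20 (ERP +20 ms) and dP/dt20 (20% drop in LV pressure-rise rate) derived by linear regression of individual dose-response curves.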

Cavia porcellus [3] = assay: Effective dose in vivo for cardiac refractoriness (ERP) using paced guinea pig model; format: functional
How it was run: as §1

Canis familiaris = assay: Minimal effective dose that resulted in significant reduction in PVC frequency in conscious dogs by po administration after 24 hours of coronary artery ligation; format: functional; conditions: Canis lupus familiaris, read-out: MED
How it was run: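 Dogs (8.0–19.1 kg) underwent LAD occlusion under halothane anesthesia with Holter electrodes. 24 h after occlusion, animals with PVCs exceeding 50% of heart rate were dosed orally by gavage with agent in water (n = 4 per group). Holter recorded 1 h before and 12–24 h after dosing.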

Cavia porcellus [4] = assay: Minimal effective dose that resulted in significant delay in the onset of arrhythmias in guinea pig with iv administration of aconitine hydrochloride; format: functional; conditions: read-out: MED
How it was run: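 Guinea pigs (n = 6 per dose, parallel groups) received agent or saline iv (1 mL/kg) 10 min before a lethal aconitine hydrochloride challenge (34 μg/kg iv). Times to first PVC, sustained VT and VF (>15 s) were recorded and compared with concurrent controls by one-way ANOVA. MED taken from an ascending semilogarithmic dose escalation as the dose giving significant delay in arrhythmia onset.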

Felis catus [5] = assay: Effective refractory period (ERP) after iv administration to anesthetized, acutely infarcted cats at x mg/kg; format: functional
How it was run: (§2)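 Anesthetized cats given a slow iv bolus, with single-stage LAD occlusion 10 min later. Stimulating current raised until fibrillation; three baseline sequences about 15 min apart. Pacing repeated every 15 min for 2 h after occlusion, then every 30 min, for 5 h in total. Values are the mean maximum change over 5 h in VFT (mamps) or ERP (ms); cardioversion at 14–50 J.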

Felis catus [6] = assay: Ventricular fribrillation threshold (VFT) after iv administration to anesthetized, acutely infarcted cats at 0.3 mg/kg; format: functional, Heart
How it was run: as §2

Felis catus [7] = assay: Ventricular fribrillation threshold (VFT) after iv administration to anesthetized, acutely infarcted cats at 1 mg/kg; format: functional, Heart
How it was run: as §2

Chain of Sodium channel protein type 5 subunit alpha (cardiac sodium channel) (P15389 whole entry): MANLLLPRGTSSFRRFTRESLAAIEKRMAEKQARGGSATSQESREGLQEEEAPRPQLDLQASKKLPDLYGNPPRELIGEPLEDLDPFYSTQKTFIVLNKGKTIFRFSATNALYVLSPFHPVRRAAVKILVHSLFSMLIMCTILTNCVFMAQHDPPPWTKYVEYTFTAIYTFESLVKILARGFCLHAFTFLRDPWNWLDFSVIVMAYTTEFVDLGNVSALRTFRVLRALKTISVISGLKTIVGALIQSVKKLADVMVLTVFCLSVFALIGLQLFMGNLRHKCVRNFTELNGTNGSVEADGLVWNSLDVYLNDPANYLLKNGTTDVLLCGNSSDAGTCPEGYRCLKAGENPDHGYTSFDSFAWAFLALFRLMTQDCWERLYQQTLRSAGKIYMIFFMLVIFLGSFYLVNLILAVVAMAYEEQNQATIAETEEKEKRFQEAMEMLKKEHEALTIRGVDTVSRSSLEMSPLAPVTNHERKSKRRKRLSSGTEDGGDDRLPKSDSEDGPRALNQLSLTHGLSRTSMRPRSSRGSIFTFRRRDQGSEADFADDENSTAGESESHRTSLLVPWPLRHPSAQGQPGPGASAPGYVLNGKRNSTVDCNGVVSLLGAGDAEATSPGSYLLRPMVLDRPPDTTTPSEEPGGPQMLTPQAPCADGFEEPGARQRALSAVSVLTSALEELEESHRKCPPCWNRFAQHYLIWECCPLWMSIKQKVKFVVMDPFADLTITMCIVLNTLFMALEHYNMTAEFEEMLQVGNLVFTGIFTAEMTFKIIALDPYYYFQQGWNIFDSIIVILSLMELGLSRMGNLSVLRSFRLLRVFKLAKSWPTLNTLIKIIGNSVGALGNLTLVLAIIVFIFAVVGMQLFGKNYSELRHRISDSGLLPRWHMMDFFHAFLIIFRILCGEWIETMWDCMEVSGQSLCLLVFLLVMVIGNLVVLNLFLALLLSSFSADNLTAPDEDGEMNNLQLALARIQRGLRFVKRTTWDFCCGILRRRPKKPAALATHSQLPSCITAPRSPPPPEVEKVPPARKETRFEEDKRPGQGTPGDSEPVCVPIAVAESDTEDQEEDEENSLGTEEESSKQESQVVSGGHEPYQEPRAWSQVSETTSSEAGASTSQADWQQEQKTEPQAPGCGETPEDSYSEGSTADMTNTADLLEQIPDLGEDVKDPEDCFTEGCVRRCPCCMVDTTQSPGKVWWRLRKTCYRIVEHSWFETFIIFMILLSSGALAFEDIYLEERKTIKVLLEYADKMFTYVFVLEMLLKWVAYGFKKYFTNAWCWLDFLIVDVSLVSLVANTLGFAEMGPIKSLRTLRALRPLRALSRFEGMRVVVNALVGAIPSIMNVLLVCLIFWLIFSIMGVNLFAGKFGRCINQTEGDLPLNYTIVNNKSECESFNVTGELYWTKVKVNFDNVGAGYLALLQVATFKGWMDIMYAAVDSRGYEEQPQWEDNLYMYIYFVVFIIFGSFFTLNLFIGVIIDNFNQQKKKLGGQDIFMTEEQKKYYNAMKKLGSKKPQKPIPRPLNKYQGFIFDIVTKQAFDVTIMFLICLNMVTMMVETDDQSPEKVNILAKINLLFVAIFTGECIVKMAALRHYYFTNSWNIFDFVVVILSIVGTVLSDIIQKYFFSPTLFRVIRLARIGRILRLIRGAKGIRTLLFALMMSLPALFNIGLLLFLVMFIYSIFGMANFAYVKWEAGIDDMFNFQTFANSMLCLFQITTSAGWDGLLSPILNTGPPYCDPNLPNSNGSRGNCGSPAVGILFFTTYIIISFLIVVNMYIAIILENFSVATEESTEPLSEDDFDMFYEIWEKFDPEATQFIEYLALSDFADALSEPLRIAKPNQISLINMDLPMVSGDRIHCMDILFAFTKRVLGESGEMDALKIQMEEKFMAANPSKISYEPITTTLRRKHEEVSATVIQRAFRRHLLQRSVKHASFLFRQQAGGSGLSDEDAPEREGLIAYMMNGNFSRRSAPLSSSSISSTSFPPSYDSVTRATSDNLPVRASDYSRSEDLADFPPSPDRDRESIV

Compound | inhibition at 10 µM [1] | dP/dt20 (Cavia porcellus [2]) | ED20 (Cavia porcellus [3]) | minimal effective dose (Canis familiaris) | minimal effective dose (Cavia porcellus [4]) | ERP (Felis catus [5]) | VFT (Felis catus [6]) | VFT (Felis catus [7])
CN1Cc2ccccc2C(c2ccccc2)N=C1CCC1CCCCC1.Cl (stereo unspecified) | 98% | 0.66 mg/kg | 0.1 mg/kg | – | – | – | – | –
CCCCCCCCC1=NC(c2ccccc2)c2ccccc2CN1C.Cl (stereo unspecified) | 81% | 0.1 mg/kg | 0.2 mg/kg | – | – | – | – | –
CC1=NC(c2ccccc2)c2ccccc2CN1C (stereo unspecified) | 52% | 0.9 mg/kg | 1.2 mg/kg | – | – | – | – | –
CN1Cc2ccccc2C(c2ccccc2)N=C1N1CCOCC1.Cl (stereo unspecified) | 49% | 0.4 mg/kg | 0.6 mg/kg | – | – | – | – | –
CN1CCN(CC2=NC(c3ccccc3)c3ccccc3CN2C)CC1.O=C(O)/C=C/C(=O)O (stereo unspecified) | 38% | 0.1 mg/kg | 0.4 mg/kg | – | – | – | – | –
CN1Cc2ccccc2C(c2ccccc2)N=C1N.Cl (stereo unspecified) | 91% | 1 mg/kg | 1.7 mg/kg | – | – | – | – | –
CN1C=NC(c2ccccc2)c2ccccc2C1 (stereo unspecified) | 68% | 0.9 mg/kg | 1.4 mg/kg | – | – | – | – | –
CC(C)C1=NC(C)(c2ccccc2)c2ccccc2CN1C (stereo unspecified) | 50% | 0.7 mg/kg | 0.8 mg/kg | – | – | – | – | –
COc1ccc(OCC2=NC(c3ccccc3)c3ccccc3CN2C)cc1.Cl (stereo unspecified) | 98% | 0.48 mg/kg | 0.1 mg/kg | – | – | – | – | –
CN1Cc2ccccc2C(c2ccccc2)N=C1COc1ccccc1.Cl (stereo unspecified) | 98% | – | 0.3 mg/kg | – | – | – | – | –
CCC1=NC(c2ccccc2)c2ccccc2C(c2ccccc2)N1C (stereo unspecified) | 97% | 0.01 mg/kg | > 20 mg/kg | – | – | – | – | –
COc1ccc(CCC2=NC(c3ccccc3)c3ccccc3CN2C)cc1.Cl (stereo unspecified) | 91% | 0.66 mg/kg | 0.1 mg/kg | – | – | – | – | –
CN1Cc2ccccc2C(Cc2ccccc2)N=C1CCc1ccccc1.O=C(O)/C=C/C(=O)O (stereo unspecified) | 97% | 0.04 mg/kg | 0.2 mg/kg | – | – | – | – | –
CCC1=NC(COC)(c2ccccc2)c2ccccc2CN1C (stereo unspecified) | 45% | 0.1 mg/kg | 2.5 mg/kg | – | – | – | – | –
CCN(CC)CC(=O)Nc1c(C)cccc1C [LIDOCAINE] | 10% | 4.3 mg/kg | 8 mg/kg | – | – | – | – | –
CCN(CC)CC1=NC(C)(c2ccccc2)c2ccccc2CN1C.Cl (stereo unspecified) | 90% | 0.01 mg/kg | > 20 mg/kg | – | – | – | – | –
COc1ccc(C(=O)Nc2ccccc2CCC2CCCCN2C)cc1 (stereo unspecified) [ENCAINIDE] | 55% | 0.003 mg/kg | 0.7 mg/kg | – | – | – | – | –
CCCCCC1=NC(c2ccccc2)c2ccccc2CN1C.Cl (stereo unspecified) | 95% | 0.08 mg/kg | 0.1 mg/kg | – | – | – | – | –
CCC1=NC(CC)(c2ccccc2)c2ccccc2CN1C (stereo unspecified) | 78% | 0.1 mg/kg | 0.2 mg/kg | – | – | – | – | –
CN1Cc2ccccc2C(c2ccccc2)N=C1CCCc1ccccc1.Cl (stereo unspecified) | 100% | 0.12 mg/kg | 0.2 mg/kg | – | – | – | – | –
CCC1=NC(c2ccccc2)c2ccccc2CN1Cc1ccccc1.Cl (stereo unspecified) | 98% | 0.2 mg/kg | 1 mg/kg | – | – | – | – | –
CN1Cc2ccccc2C(c2ccccc2)N=C1c1ccccc1 (stereo unspecified) | 85% | 1.1 mg/kg | 0.3 mg/kg | – | – | – | – | –
CC(C)NCC(O)c1ccc(NS(C)(=O)=O)cc1 (stereo unspecified) [SOTALOL] | 0% | 1.9 mg/kg | 1.3 mg/kg | – | – | – | – | –
CC1=NC(C)(c2ccccc2)c2ccccc2CN1C.O=C(O)/C=C/C(=O)O (stereo unspecified) | 71% | 0.9 mg/kg | 0.8 mg/kg | – | – | – | – | –
CN1Cc2ccccc2C(c2ccccc2)N=C1Cc1ccccc1.Cl (stereo unspecified) | 95% | 0.15 mg/kg | 0.3 mg/kg | – | – | – | – | –
C=C[C@H]1CN2CC[C@H]1C[C@@H]2[C@@H](O)c1ccnc2ccc(OC)cc12 [QUINIDINE] | 68% | 2.5 mg/kg | 7.2 mg/kg | 30 mg/kg | 1 mg/kg | – | – | –
CN1Cc2ccccc2C(c2ccccc2)N=C1COc1ccc(Cl)cc1 (stereo unspecified) | 100% | 0.17 mg/kg | 0.2 mg/kg | – | – | – | – | –

Compound | inhibition at 10 µM [1] | dP/dt20 (Cavia porcellus [2]) | ED20 (Cavia porcellus [3]) | minimal effective dose (Canis familiaris) | minimal effective dose (Cavia porcellus [4]) | ERP (Felis catus [5]) | VFT (Felis catus [6]) | VFT (Felis catus [7])
CN1Cc2ccccc2C(c2ccccc2)N=C1CN1CCCCC1.O=C(O)/C=C/C(=O)O (stereo unspecified) | 94% | 0.002 mg/kg | 0.4 mg/kg | – | – | – | – | –
COc1ccc(C2N=C(CCc3ccccc3)N(C)Cc3ccccc32)cc1.Cl (stereo unspecified) | 95% | 0.1 mg/kg | 0.1 mg/kg | – | – | – | – | –
CCC1=NC(c2ccccc2)c2ccc3ccccc3c2CN1C (stereo unspecified) | 98% | 0.06 mg/kg | 0.3 mg/kg | – | – | – | – | –
CN1Cc2ccccc2[C@@H](c2ccccc2)N=C1CCc1ccccc1.Cl | – | 0.03 mg/kg | 0.03 mg/kg | 3 mg/kg | 0.1 mg/kg | 13 ms | 37 mA | –
CN1Cc2ccccc2C(c2ccccc2)N=C1CN1CCOCC1.O=C(O)/C=C/C(=O)O (stereo unspecified) | 57% | 0.11 mg/kg | 0.25 mg/kg | – | – | – | – | –
CN1Cc2ccccc2C(c2ccccc2)N=C1N1CCCC1 (stereo unspecified) | 100% | – | 0.2 mg/kg | – | – | – | – | –
CCCCC1=NC(c2ccccc2)c2ccccc2CN1C.Cl (stereo unspecified) | 83% | 0.1 mg/kg | 0.1 mg/kg | – | – | – | – | –
CCOC(=O)CC1=NC(C)(c2ccccc2)c2ccccc2CN1C (stereo unspecified) | 79% | 0.007 mg/kg | 0.3 mg/kg | – | – | – | – | –
CN1Cc2ccccc2C(C)(c2ccccc2)N=C1CCl (stereo unspecified) | 82% | 0.002 mg/kg | 0.4 mg/kg | – | – | – | – | –
CCC1=NCc2ccccc2C(c2ccccc2)N1Cc1ccccc1.Cl (stereo unspecified) | 97% | 0.3 mg/kg | > 3 mg/kg | – | – | – | – | –
CN(C)CC1=NC(C)(c2ccccc2)c2ccccc2CN1C (stereo unspecified) | 57% | 0.02 mg/kg | 0.8 mg/kg | – | – | – | – | –
CCC1=NC(c2ccccc2)c2ccccc2CN1C(C)C.Cl (stereo unspecified) | 87% | 0.15 mg/kg | 0.2 mg/kg | – | – | – | – | –
CN1Cc2ccccc2C(c2ccc(Cl)cc2)N=C1CCc1ccccc1 (stereo unspecified) | 96% | 0.2 mg/kg | 0.2 mg/kg | – | – | – | – | –
CCCC1=NC(c2ccccc2)c2ccccc2CN1C.Cl (stereo unspecified) | 72% | 0.8 mg/kg | 0.4 mg/kg | – | – | – | – | –
CN1Cc2ccccc2C(C)(c2ccccc2)N=C1CCc1ccccc1 (stereo unspecified) | 97% | 0.9 mg/kg | 0.34 mg/kg | – | – | – | – | –
CCN(CC)CCNC1=NC(c2ccccc2)c2ccccc2CN1C.O=C(O)/C=C/C(=O)O (stereo unspecified) | 98% | 0.9 mg/kg | 0.7 mg/kg | – | – | – | – | –
CCC1=NC(c2ccccc2)c2ccccc2CN1.Cl (stereo unspecified) | 84% | 0.2 mg/kg | 1.1 mg/kg | – | – | – | – | –
CN1Cc2ccccc2C(c2ccccc2)N=C1CCc1ccc(Cl)cc1.O=C(O)/C=C/C(=O)O (stereo unspecified) | 97% | 0.85 mg/kg | 0.1 mg/kg | 3 mg/kg | 3 mg/kg | 45 ms | – | 93 mA
CCC1=NC(C(C)=O)(c2ccccc2)c2ccccc2CN1C.O=C(O)/C=C/C(=O)O (stereo unspecified) | 28% | 0.45 mg/kg | 0.9 mg/kg | – | – | – | – | –
CCOC(=O)C1(c2ccccc2)N=C(CC)N(C)Cc2ccccc21.O=C(O)/C=C/C(=O)O (stereo unspecified) | 56% | 0.1 mg/kg | 0.4 mg/kg | 3 mg/kg | < 3 mg/kg | 47 ms | 84 mA | –
CN1Cc2ccccc2C(C)(c2ccccc2)N=C1CC(O)c1ccccc1 (stereo unspecified) | 92% | 0.1 mg/kg | 0.1 mg/kg | 10 mg/kg | < 3 mg/kg | – | – | –
CCC1=N[C@@H](c2ccccc2)c2ccccc2CN1C.Cl | 45% | 0.09 mg/kg | 7.1 mg/kg | > 10 mg/kg | 3 mg/kg | – | – | –
CN1Cc2ccccc2C(C)(c2ccccc2)N=C1CN1CCOCC1 (stereo unspecified) | 51% | 0.1 mg/kg | 2.4 mg/kg | – | – | – | – | –
CCC1=NC(Cc2ccccc2)c2ccccc2CN1C (stereo unspecified) | 84% | 0.2 mg/kg | 0.2 mg/kg | – | – | – | – | –
CCC1=NC(c2cccc3ccccc23)c2ccccc2CN1C (stereo unspecified) | 94% | 0.2 mg/kg | 0.6 mg/kg | – | – | – | – | –
CN(C)CC1=NC(c2ccccc2)c2ccccc2CN1C.O=C(O)/C=C/C(=O)O (stereo unspecified) | 44% | – | 0.6 mg/kg | – | – | – | – | –
CCN(CC)CCNC(=O)c1ccc(NS(C)(=O)=O)cc1 [SEMATILIDE] | 0% | 18.7 mg/kg | 1.9 mg/kg | – | – | – | – | –
